The source of these data is PubChem BioAssay.

A short description of assay [1]: reducers of endogenous Her2 protein level, primary screen, SKBR3 breast tumor cells, AlphaScreen, ATP viability (AID 461;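 active = Her2 level under about 52% in both replicate screens, with viability over 70% of control, limit read from the data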;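 for Her2 level: lower value means less Her2 protein in the cells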;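 for viability: percent of carrier control wells set as 100% viability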). Conditions: 18-24 h, measured here: SKBR3 viability, ATP luminescence, at 10 µM.
For assay [2], the target named is Receptor tyrosine-protein kinase erbB-2 (Homo sapiens) (UniProt P04626). Described as above. The following applies: 18-24 h, at 10 µM, stronger effect = lower value.
Assay [3] can be described thus: SK-BR-3 cell growth inhibitors, pilot screen, 24 h, human (AID 572).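 Note: compound exposure lasted between 18 and 24 h rather than exactly 24 h; 100% = carrier-treated control wells.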 Conditions: SK-BR-3 viability, CellTiter-Glo luminescence, at 10 µM, stronger effect = lower value.
The nature of assay [4]: HUVEC growth inhibition – cell-based, human, primary screen (AID 575;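 active = viability at or below 30% in both replicate assays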;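 note: 100% = median of untreated cell wells with 0.1% DMSO on each plate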). Conditions: HUVEC proliferation, CellTiter-Glo luminescence, 72 h; at 10 µM; stronger effect = lower value. In outline: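 Test system: primary human umbilical vein endothelial cells; medium: endothelial basal medium with 2% FBS plus growth supplements; dosing: 10 µM compound only; times: 72 h treatment at 37 °C; signal: CTG luminescence; read-out: % viability relative to median vehicle-well signal on each plate; control set: vehicle and MePR control wells; plate: 384-well, collagen-coated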

The nature of assay [5]: growth inhibitors of H69AR lung tumor, primary screen, human, duplicate replicates (AID 580;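 active = viability at or under a set limit in both replicates, limit being median viability minus 3 SD, cut at about 48% in these data, passing the limit was not always enough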;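 note: 100% = mean luminescence of untreated wells and 0% = no signal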). The following applies: H69AR lung tumor cells viability, ATP luminescence, 72 h; at 10 µM; stronger effect = lower value.
Assay [6] is described as follows: reversal of MRP1-mediated doxorubicin resistance, pilot screen, H69AR cells, doxorubicin co-treatment (AID 601;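 active = viability loss from added drug above about 55%, and viability with drug at most 40%, in both replicates, limit read from the data, passing the limit was not always enough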). The following applies: CellTiter-Glo, 72 h, at 10 µM; for differential viability (reversal): stronger effect = higher value.
Assay [7] in a line: 384-well plate pilot, post-Golgi transport modulator project, inhibition of yeast transport mutant growth (AID 636; in the data active = inhibition above about 31%). The following applies: absorbance 615 nm, about 18 h, stronger effect = higher value.
Assay [8] can be described thus: growth suppression of yeast trafficking mutant, preliminary HTS, modulators of trafficking downstream of Golgi apparatus project, 1536-format plate, OD 615 nm (AID 637; in the data active = inhibition above about 30%). Conditions: yeast transport mutant growth, absorbance 615 nm, 18 h; stronger effect = higher value.
[9] abbreviates: H69AR cells + 2 uM doxorubicin, measured here: viability with 2 uM doxorubicin, stronger effect = lower value.
The mark [10] stands for this setting: H69AR cells, compound alone cytotoxicity.

Active and inactive are the calls of the source.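 Rule for the calls, unless noted: active = viability at or below 10% of carrier control in both of two separate runs; inconclusive = viability at or below 10% in only one of the two runs; inactive = the rest.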

Chain of Receptor tyrosine-protein kinase erbB-2 (Homo sapiens) (P04626 whole entry, looked up): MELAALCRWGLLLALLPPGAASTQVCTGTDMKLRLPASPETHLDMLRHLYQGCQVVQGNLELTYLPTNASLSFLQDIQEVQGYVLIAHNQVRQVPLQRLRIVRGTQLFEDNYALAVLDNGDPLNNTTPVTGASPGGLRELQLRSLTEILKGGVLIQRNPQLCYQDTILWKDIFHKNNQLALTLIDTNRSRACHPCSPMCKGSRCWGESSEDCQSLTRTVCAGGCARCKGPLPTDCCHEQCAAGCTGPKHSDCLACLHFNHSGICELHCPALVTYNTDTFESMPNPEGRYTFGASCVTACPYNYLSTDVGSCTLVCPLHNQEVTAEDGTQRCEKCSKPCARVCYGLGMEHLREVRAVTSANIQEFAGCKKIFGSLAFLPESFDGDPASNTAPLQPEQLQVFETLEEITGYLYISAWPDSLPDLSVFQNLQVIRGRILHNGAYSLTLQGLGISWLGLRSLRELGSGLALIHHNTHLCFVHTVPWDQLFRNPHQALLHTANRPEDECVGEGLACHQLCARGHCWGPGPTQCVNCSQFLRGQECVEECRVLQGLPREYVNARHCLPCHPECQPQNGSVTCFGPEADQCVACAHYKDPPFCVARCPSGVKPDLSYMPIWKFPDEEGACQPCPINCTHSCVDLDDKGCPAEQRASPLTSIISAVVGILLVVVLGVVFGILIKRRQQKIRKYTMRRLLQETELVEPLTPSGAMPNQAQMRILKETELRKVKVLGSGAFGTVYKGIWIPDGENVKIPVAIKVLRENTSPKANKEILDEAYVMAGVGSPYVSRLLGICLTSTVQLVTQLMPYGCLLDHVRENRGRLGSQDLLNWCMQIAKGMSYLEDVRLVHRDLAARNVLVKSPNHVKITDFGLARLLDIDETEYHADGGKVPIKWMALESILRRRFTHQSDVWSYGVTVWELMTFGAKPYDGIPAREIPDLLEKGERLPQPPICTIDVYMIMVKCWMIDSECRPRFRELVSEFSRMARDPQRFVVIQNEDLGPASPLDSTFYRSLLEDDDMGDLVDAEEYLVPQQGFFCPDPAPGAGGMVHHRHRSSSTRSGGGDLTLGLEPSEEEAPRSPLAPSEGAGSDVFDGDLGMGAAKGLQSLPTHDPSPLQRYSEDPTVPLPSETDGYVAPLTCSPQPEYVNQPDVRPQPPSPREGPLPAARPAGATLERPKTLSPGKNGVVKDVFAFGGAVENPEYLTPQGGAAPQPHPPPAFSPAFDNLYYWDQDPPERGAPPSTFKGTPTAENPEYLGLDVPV

Consider `FC(F)(F)C(F)(F)C(F)(F)c1nnc2ccc(N3CCOCC3)nn12`, for which the viability in assay [1] was 97.5%; in assay [3], 97.5% (inactive); in assay [4], 84.8% (inactive); in assay [5], 83.7% (inactive); in assay [6] (setting [9]), 83.9%; in assay [6] (setting [10]) it was 83.7%. In assay [2], the Her2 level is 118% (inactive). For the same compound, the differential viability (reversal) in assay [6] (H69AR cells + 2 uM doxorubicin) was -0.265% (inactive). The inhibition was 4.21% (inactive) in assay [7] and 7.94% (inactive) in assay [8].
Regarding `Cc1ccc(-c2nnc(SCC(=O)N3CC(C)CC(C)C3)o2)cc1C` (stereo not given), the viability is 97% in assay [1]; 97% (inactive) in assay [3]; 71.4% (inactive) in assay [4]; 90.7% (inactive) in assay [5]; 92.7% in assay [6] (setting [9]); 90.7% in assay [6] (setting [10]). In addition, the Her2 level in assay [2] is 106% (inactive). Besides, the differential viability (reversal) in assay [6] (H69AR cells + 2 uM doxorubicin) was -2.04% (inactive). In addition, the inhibition in assay [7] is -2.13% (inactive); in assay [8], -4.75% (inactive).
Turning to `COC(=O)c1ccccc1NC(=O)Nc1cc(C)cc(C)n1`, the viability was 96% in assay [1]; 96% (inactive) in assay [3]; 103% (inactive) in assay [4]; 102% (inactive) in assay [5]; 94.8% in assay [6] (setting [9]); 102% in assay [6] (setting [10]). For the same compound, the Her2 level in assay [2] was 86% (inactive). In assay [6] (H69AR cells + 2 uM doxorubicin), the differential viability (reversal) was 6.95% (inactive). Further, the inhibition in assay [7] was -1.58% (inactive); in assay [8] it was -1.9% (inactive).
For `COc1ccc(-n2nc(C(=O)NCC(=O)NCC3CCCO3)c3ccccc3c2=O)cc1` (stereo not given), the viability in assay [1] was 120%; in assay [3], 120% (inactive); in assay [4], 103% (inactive); in assay [5], 85.5% (inactive); in assay [6] (setting [9]) it was 92.2%; in assay [6] (setting [10]), 85.5%. In addition, the Her2 level in assay [2] is 86.5% (inactive). Further, the differential viability (reversal) in assay [6] (H69AR cells + 2 uM doxorubicin) was -6.73% (inactive). The inhibition in assay [7] is -0.78% (inactive); in assay [8], 1.15% (inactive).
Regarding `O=C(CN(Cc1ccc(F)cc1)C(=O)Cn1nnc2ccccc21)NCC1CCCO1` (stereo not given), the viability is 110% in assay [1]; 110% (inactive) in assay [3]; 118% (inactive) in assay [4]; 90.3% (inactive) in assay [5]; 85.8% in assay [6] (setting [9]); 90.3% in assay [6] (setting [10]). In addition, the Her2 level in assay [2] is 90.5% (inactive). Also, the differential viability (reversal) in assay [6] (H69AR cells + 2 uM doxorubicin) is 4.51% (inactive). Also, the inhibition in assay [7] was 0.13% (inactive); in assay [8], -1.64% (inactive).
Consider `CCCCC(CC)C(=O)Nc1ccccc1C#N` (stereo not given), for which the viability in assay [1] was 96%; in assay [3], 96% (inactive); in assay [4] it was 98.6% (inactive); in assay [5] it was 89.1% (inactive); in assay [6] (setting [9]), 80.1%; in assay [6] (setting [10]) it was 89.1%. Moreover, in assay [2], the Her2 level was 95% (inactive). In assay [6] (H69AR cells + 2 uM doxorubicin), the differential viability (reversal) is 8.93% (inactive). In addition, the inhibition is -4.34% (inactive) in assay [7] and 4.29% (inactive) in assay [8].
For the compound `C/C(N)=C(/C#N)C(=O)COC(=O)c1cc(S(=O)(=O)N2CCCCC2)ccc1C`, the viability in assay [1] is 88.5%; in assay [3], 88.5% (inactive); in assay [4] it was 82.2% (inactive); in assay [5], 95.8% (inactive); in assay [6] (setting [9]), 94.8%; in assay [6] (setting [10]), 95.8%. Besides, the Her2 level in assay [2] was 79.5% (inactive). For the same compound, the differential viability (reversal) in assay [6] (H69AR cells + 2 uM doxorubicin) is 0.98% (inactive). Further, the inhibition in assay [7] is 0.38% (inactive); in assay [8], -3.83% (inactive).
For the compound `Cn1c(=O)c2c(nc(NCC3CCCO3)n2C)n(C)c1=O` (stereo not given), the viability in assay [1] is 102%; in assay [3] it was 102% (inactive); in assay [4], 105% (inactive); in assay [5], 103% (inactive); in assay [6] (setting [9]), 95.5%; in assay [6] (setting [10]) it was 103%. Moreover, the Her2 level in assay [2] was 104% (inactive). Moreover, the differential viability (reversal) in assay [6] (H69AR cells + 2 uM doxorubicin) is 7.24% (inactive). In addition, the inhibition in assay [7] is -1.33% (inactive); in assay [8], -3.11% (inactive).
For `c1cncc(-c2nc3c4ccccc4nc(N4CCC(N5CCCCC5)CC4)n3n2)c1`, the viability was 93.5% in assay [1]; 93.5% (inactive) in assay [3]; 80.1% (inactive) in assay [4]; 84.1% (inactive) in assay [5]; 81.2% in assay [6] (setting [9]); 84.1% in assay [6] (setting [10]). Further, the Her2 level in assay [2] was 79.5% (inactive). Further, in assay [6] (H69AR cells + 2 uM doxorubicin), the differential viability (reversal) was 2.83% (inactive). In addition, the results for the inhibition in assay [7] and in assay [8] were -9.73% (inactive) and -0.48% (inactive), respectively.
Regarding `COc1ccc(OC)c(C(=O)CSc2nc3ncccc3[nH]2)c1`, the viability in assay [1] was 94%; in assay [3], 94% (inactive); in assay [4] it was 96.6% (inactive); in assay [5], 88.9% (inactive); in assay [6] (setting [9]), 81.1%; in assay [6] (setting [10]), 88.9%. The Her2 level in assay [2] is 108% (inactive). In addition, in assay [6] (H69AR cells + 2 uM doxorubicin), the differential viability (reversal) was 7.8% (inactive). For the same compound, the inhibition in assay [7] was -1.17% (inactive); in assay [8] it was 12.5% (inactive).
In the case of `COc1cccc(NC(=O)CSc2nnnn2C(C)C)c1`, the viability in assay [1] is 118%; in assay [3], 118% (inactive); in assay [4] it was 97.9% (inactive); in assay [5] it was 103% (inactive); in assay [6] (setting [9]) it was 89.7%; in assay [6] (setting [10]) it was 103%. Besides, the Her2 level in assay [2] is 86.5% (inactive). Also, the differential viability (reversal) in assay [6] (H69AR cells + 2 uM doxorubicin) is 13.7% (inactive). The figures for the inhibition in assay [7] and in assay [8] were -3.65% (inactive) and 0.79% (inactive), respectively.
Take `CC1Cc2ccccc2N1C(=O)c1cnsn1` (stereo not given): the viability in assay [1] was 136%; in assay [3] it was 136% (inactive); in assay [4], 86.3% (inactive); in assay [5], 97.8% (inactive); in assay [6] (setting [9]), 87.4%; in assay [6] (setting [10]), 97.8%. Further, the Her2 level in assay [2] was 103% (inactive). The differential viability (reversal) in assay [6] (H69AR cells + 2 uM doxorubicin) is 10.4% (inactive). Further, the inhibition in assay [7] was -6.71% (inactive); in assay [8], -10.8% (inactive).
`O=C(N1CCN(c2ccccc2F)CC1)C12CC3CC(CC(C3)C1)C2`: the viability in assay [1] is 88.5%; in assay [3], 88.5% (inactive); in assay [4], 93.7% (inactive); in assay [5], 89.9% (inactive); in assay [6] (setting [9]), 98.7%; in assay [6] (setting [10]), 89.9%. Besides, the Her2 level in assay [2] was 87.5% (inactive). In addition, in assay [6] (H69AR cells + 2 uM doxorubicin), the differential viability (reversal) is -8.84% (inactive). Moreover, the results for the inhibition in assay [7] and in assay [8] were -5.6% (inactive) and 3.97% (inactive), respectively.
With `CN1CCN(c2ncnc3c2cnn3-c2ccc(Cl)cc2)CC1`, the viability in assay [1] was 109%; in assay [3] it was 109% (inactive); in assay [4], 53.6% (inactive); in assay [5] it was 89.3% (inactive); in assay [6] (setting [9]) it was 88.3%; in assay [6] (setting [10]) it was 89.3%. Besides, the Her2 level in assay [2] was 94% (inactive). For the same compound, the differential viability (reversal) in assay [6] (H69AR cells + 2 uM doxorubicin) was 1.02% (inactive). Besides, the inhibition was -0.27% (inactive) in assay [7] and 2.5% (inactive) in assay [8].
As to `O=S(=O)(Nc1cccnc1)c1ccc2c(c1)OCCO2`, the viability was 91.5% in assay [1]; 91.5% (inactive) in assay [3]; 99.7% (inactive) in assay [4]; 104% (inactive) in assay [5]; 91.9% in assay [6] (setting [9]); 104% in assay [6] (setting [10]). In addition, the Her2 level in assay [2] was 92% (inactive). For the same compound, the differential viability (reversal) in assay [6] (H69AR cells + 2 uM doxorubicin) was 12.1% (inactive). In addition, the values for the inhibition in assay [7] and in assay [8] were -6.97% (inactive) and 3.17% (inactive), respectively.
